According to ChEMBL document CHEMBL2163243, “Metaproterenol, isoproterenol, and their bisdimethylcarbamate derivatives as human cholinesterase inhibitors” (J Med Chem, 2012):

What was measured:
Acetylcholinesterase [1] = target: T1, Acetylcholinesterase (Homo sapiens, UniProt P22303); test: Inhibition of human AChE using acetylthiocholine as substrate by Ellman's method
Cholinesterase [2] = target: Cholinesterase (Homo sapiens, UniProt P06276, D98G); test: Inhibition of human BChE D70G mutant atypical homozygous variant using propionylthiocholine as substrate assessed as inhibition rate constant incubated up to 30 mins prior to substrate addition by Ellman's method
Method in brief: (§1)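 BChE from heparinized human donor plasma (centrifuged supernatant, phenotyped), unpurified, diluted 150 - 300 times in phosphate buffer. Enzyme incubated ≤30 min with carbamate in 0.1 M phosphate buffer pH 7.4, 25 °C. Reaction stopped with PTCh (4.0 mM final) and residual activity read by Ellman (DTNB 0.3 mM final, 412 nm). At least three carbamate concentrations, at least two experiments. First-order constants from ln(v0/vi) vs time; ki = kmax/Ki.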

Cholinesterase [3] = target: Cholinesterase (Homo sapiens, UniProt P06276, T271M/G418V); test: Inhibition of human BChE T243M/G390V mutant fluoride-resistant homozygous variant using propionylthiocholine as substrate assessed as inhibition rate constant incubated up to 30 mins prior to substrate addition by Ellman's method; method in brief: as §1
Cholinesterase [4] = target: T2, Cholinesterase (Homo sapiens, UniProt P06276); test: Inhibition of human BChE D70G mutant usual-atypical heterozygous variant using propionylthiocholine as substrate assessed as inhibition rate constant incubated up to 30 mins prior to substrate addition by Ellman's method; method in brief: as §1
Target sequence in this assay (P06276 29-602 limits assumed): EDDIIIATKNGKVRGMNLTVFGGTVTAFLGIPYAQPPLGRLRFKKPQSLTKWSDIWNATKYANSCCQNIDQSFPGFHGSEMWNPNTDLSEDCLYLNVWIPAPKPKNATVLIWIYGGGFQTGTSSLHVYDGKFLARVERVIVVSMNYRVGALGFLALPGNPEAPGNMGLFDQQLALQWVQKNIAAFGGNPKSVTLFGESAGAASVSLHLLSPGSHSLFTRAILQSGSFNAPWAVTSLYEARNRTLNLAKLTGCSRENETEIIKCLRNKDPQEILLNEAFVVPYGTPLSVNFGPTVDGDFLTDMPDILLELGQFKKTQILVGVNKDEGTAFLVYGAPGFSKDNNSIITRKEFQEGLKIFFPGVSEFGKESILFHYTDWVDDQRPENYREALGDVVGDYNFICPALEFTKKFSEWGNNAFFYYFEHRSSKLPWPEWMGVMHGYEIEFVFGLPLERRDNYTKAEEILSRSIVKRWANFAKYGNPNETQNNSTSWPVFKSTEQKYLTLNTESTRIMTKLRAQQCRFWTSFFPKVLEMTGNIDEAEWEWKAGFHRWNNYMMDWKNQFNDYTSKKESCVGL

Cholinesterase [5] = target: T2, Cholinesterase; test: Inhibition of human BChE D70G/T243M/G390V mutant atypical-fluoride resistant heterozygous variant using propionylthiocholine as substrate assessed as inhibition rate constant incubated up to 30 mins prior to substrate addition by Ellman's method; method in brief: as §1
Target sequence in this assay (P06276 29-602 limits assumed): as above

Acetylcholinesterase [6] = target: T1, Acetylcholinesterase; test: Inhibition of human AChE using acetylthiocholine as substrate assessed as inhibition rate constant by Ellman's method
Cholinesterase [7] = target: T2, Cholinesterase; test: Inhibition of human BChE usual homozygous variant using propionylthiocholine as substrate assessed as inhibition rate constant incubated up to 30 mins prior to substrate addition by Ellman's method; method in brief: as §1
Target sequence in this assay (P06276 29-602 limits assumed, stated change not applied): as the sequence (P06276 29-602 limits assumed) above

Cholinesterase [8] = target: T2, Cholinesterase; test: Inhibition of human BChE usual homozygous variant using propionylthiocholine as substrate by Ellman's method; settings: TDE = time-dependent effect
Method in brief: (§2)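 Reversible inhibition of plasma BChE (phenotyped donor plasma, diluted 150 - 300 times) measured at several PTCh concentrations, with and without inhibitor (0.5 mM - 10 mM). Ellman read-out at 412 nm, DTNB 0.3 mM final, 0.1 M phosphate pH 7.4, 25 °C. Ki,app per substrate concentration from the Hunter-Downs equation by linear regression. Y-intercept gives K(I) and x-intercept gives K(S).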
Target sequence in this assay (P06276 whole entry): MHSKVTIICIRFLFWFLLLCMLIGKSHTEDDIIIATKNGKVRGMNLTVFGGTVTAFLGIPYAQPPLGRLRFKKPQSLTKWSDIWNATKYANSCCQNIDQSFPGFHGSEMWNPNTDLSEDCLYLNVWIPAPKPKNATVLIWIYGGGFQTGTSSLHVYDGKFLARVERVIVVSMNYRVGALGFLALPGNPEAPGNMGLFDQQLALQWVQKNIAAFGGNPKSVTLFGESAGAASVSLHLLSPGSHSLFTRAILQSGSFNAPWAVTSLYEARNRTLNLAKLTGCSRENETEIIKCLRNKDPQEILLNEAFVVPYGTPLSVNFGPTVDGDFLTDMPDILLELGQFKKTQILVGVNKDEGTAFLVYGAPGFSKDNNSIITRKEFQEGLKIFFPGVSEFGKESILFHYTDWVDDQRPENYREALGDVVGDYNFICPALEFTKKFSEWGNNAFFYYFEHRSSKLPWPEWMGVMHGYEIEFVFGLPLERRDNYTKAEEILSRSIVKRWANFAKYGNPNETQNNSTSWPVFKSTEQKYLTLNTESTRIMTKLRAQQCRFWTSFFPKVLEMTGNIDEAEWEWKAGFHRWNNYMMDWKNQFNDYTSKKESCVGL

Cholinesterase [9] = target: T2, Cholinesterase; test: Inhibition of human BChE D70G mutant atypical homozygous variant using propionylthiocholine as substrate by Ellman's method; settings: TDE = time-dependent effect; method in brief: as §2
Target sequence in this assay (P06276 whole entry): as above

Cholinesterase [10] = target: T2, Cholinesterase; test: Inhibition of human BChE D70G/T243M/G390V mutant atypical-fluoride resistant heterozygous variant using propionylthiocholine as substrate by Ellman's method; settings: TDE = time-dependent effect; method in brief: as §2
Target sequence in this assay (P06276 whole entry): as above

Cholinesterase [11] = target: T2, Cholinesterase; test: Inhibition of human BChE T243M/G390V mutant fluoride-resistant homozygous variant using propionylthiocholine as substrate by Ellman's method; settings: TDE = time-dependent effect; method in brief: as §2
Target sequence in this assay (P06276 whole entry): as above

Cholinesterase [12] = target: T2, Cholinesterase; test: Inhibition of human BChE D70G mutant usual-atypical heterozygous variant using propionylthiocholine as substrate by Ellman's method; settings: TDE = time-dependent effect; method in brief: as §2
Target sequence in this assay (P06276 whole entry): as above

Homo sapiens [13] = species on record: Homo sapiens; test: Selectivity ratio of apparent dissociation constant for enzyme-inhibitor complex for human AChE to apparent dissociation constant for enzyme-inhibitor complex for human BChE D70G mutant atypical homozygous variant
Method in brief: (§3)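 Human plasma BChE (phenotyped variants) and hemolysed erythrocyte AChE were used unpurified, with plasma diluted 150-300x and erythrocytes 600x. Activity was read by the Ellman method at 412 nm (DTNB 0.3 mM final) in 0.1 M phosphate, pH 7.4, 25 °C. Substrate was PTCh for BChE and ATCh for AChE, each at several concentrations, with inhibitor at 0.5-10 mM. Ki is the y-intercept of a Hunter-Downs linear regression.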

Homo sapiens [14] = species on record: Homo sapiens; test: Selectivity ratio of apparent dissociation constant for enzyme-inhibitor complex for human AChE to apparent dissociation constant for enzyme-inhibitor complex for human BChE T243M/G390V mutant fluoride-resistant homozygous variant; method in brief: as §3
Cholinesterase [15] = target: T2, Cholinesterase; test: Binding affinity to human BChE D70G mutant atypical homozygous variant relative to terbutaline
Target sequence in this assay (P06276 whole entry): as above

Sequence of Cholinesterase (Homo sapiens, UniProt P06276, T271M/G418V) (P06276 29-602 T271M/G418V limits assumed): as the sequence (P06276 29-602 limits assumed) above, with T243M, G390V counted along it
T1 sequence (P22303 whole entry): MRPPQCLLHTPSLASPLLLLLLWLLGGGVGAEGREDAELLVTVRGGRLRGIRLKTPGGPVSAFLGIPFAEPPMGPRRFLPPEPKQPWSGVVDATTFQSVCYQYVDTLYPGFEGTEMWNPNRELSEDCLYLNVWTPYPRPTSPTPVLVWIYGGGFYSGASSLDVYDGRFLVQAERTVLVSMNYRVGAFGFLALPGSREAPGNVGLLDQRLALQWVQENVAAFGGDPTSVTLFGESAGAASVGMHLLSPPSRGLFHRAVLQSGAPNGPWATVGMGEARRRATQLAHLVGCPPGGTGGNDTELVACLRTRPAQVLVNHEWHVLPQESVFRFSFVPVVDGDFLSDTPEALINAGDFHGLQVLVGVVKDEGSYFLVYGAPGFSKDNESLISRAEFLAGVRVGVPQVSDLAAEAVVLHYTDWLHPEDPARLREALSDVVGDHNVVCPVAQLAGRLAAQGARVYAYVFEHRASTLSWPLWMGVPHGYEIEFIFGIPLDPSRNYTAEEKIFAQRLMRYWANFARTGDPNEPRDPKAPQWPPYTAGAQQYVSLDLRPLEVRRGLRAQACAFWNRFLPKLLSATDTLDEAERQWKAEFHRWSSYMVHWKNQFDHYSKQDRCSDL
Sequence of Cholinesterase (Homo sapiens, UniProt P06276, D98G) (P06276 29-602 D98G limits assumed): as the sequence (P06276 29-602 limits assumed) above, with D70G counted along it

Row | SMILES | Ki (Acetylcholinesterase [1]) [µM] | bimolecular inhibition rate constant (ki) (Cholinesterase [2]) [×10³ /M/min] | bimolecular inhibition rate constant (ki) (Cholinesterase [3]) [×10³ /M/min] | bimolecular inhibition rate constant (ki) (Cholinesterase [4]) [×10³ /M/min] | Carbamylation rate constant (ki) (Cholinesterase [5]) [×10³ /M/min] | Inhibition rate constant (Acetylcholinesterase [6]) [×10³ /M/min] | bimolecular inhibition rate constant (ki) (Cholinesterase [7]) [×10³ /M/min] | inhibition (Cholinesterase [8]) | inhibition (Cholinesterase [9]) | inhibition (Cholinesterase [10]) | inhibition (Cholinesterase [11]) | inhibition (Cholinesterase [12]) | Selectivity ratio (Homo sapiens [13]) | Selectivity ratio (Homo sapiens [14]) | Ratio (Cholinesterase [15])
1 | CC(C)NC[C@H](O)c1cc(OC(=O)N(C)C)cc(OC(=O)N(C)C)c1.Cl | 390 | 76 | 1100 | 2200 | 550 | 4.7 | 3200 | – | – | – | – | – | – | – | –
2 | CC(C)NC[C@H](O)c1ccc(OC(=O)N(C)C)c(OC(=O)N(C)C)c1.Cl | 1200 | 31 | 150 | 210 | 100 | 2.7 | 340 | – | – | – | – | – | – | – | –
3 | CC(C)NCC(O)c1cc(OC(=O)N(C)C)cc(OC(=O)N(C)C)c1.Cl (racemic) | 710 | 40 | 600 | 1400 | 440 | 2.3 | 2200 | tde | tde | tde | tde | tde | – | – | –
4 | CC(C)NCC(O)c1ccc(OC(=O)N(C)C)c(OC(=O)N(C)C)c1.Cl (racemic) | 1400 | 21 | 140 | 160 | 87 | 2.5 | 200 | tde | tde | tde | tde | tde | – | – | –
5 | CC(C)NCC(O)c1cc(O)cc(O)c1 (racemic) | – | – | – | – | – | – | – | – | – | – | – | – | 4 | 4 | –
6 | CC(C)NCC(O)c1ccc(O)c(O)c1 (racemic) | – | – | – | – | – | – | – | – | – | – | – | – | 4 | 4 | 2
